# From PubChem BioAssay
# DSG3 Ab inh: human desmoglein-3 autoantibody binding inhibition. P32926. DSG3-coupled beads, scFv-anti-DSG3-GFP binding, flow cytometry; stronger effect = lower value. binding (percent of control), % at 10 µM. hit rate 0.48% among 310,000. AID 588358;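 active = binding more than 3 SD below its plate's average and above zero; inconclusive = below that plate limit but binding exactly zero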;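 note: hits lower antibody fragment binding to DSG3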
# Runt-SMMHC FRET: Runt domain-CBFb-SMMHC interaction inhibition; inhibition, % at 20 µM; Q01196+Q13951; Cerulean-Runt/Venus-CBFb-SMMHC FRET ratio 530/480, 1 h; hit rate 0.74% among 220,000;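 active = mean inhibition across duplicate retests at 20 µM reaching about 50%, limit read from the data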;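 note: 0% = DMSO wells and 100% = wells with excess untagged CBFb-SMMHC; inhibitors lower the FRET ratio by blocking Runt binding to CBFb-SMMHC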
# Hck-Nef inh: inhibitors of human Hck kinase activated by Nef; P08631; Recombinant Hck-YEEI plus Nef, Z-Lyte FRET kinase assay; inhibition, % at 20 µM; hit rate 0.68% among 220,000; AID 463187;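 active = Hck-Nef kinase inhibition above about 50%, limit read from the data; inactive = inhibition below that limit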;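 note: 0% = DMSO with Hck plus Nef and 100% = Hck alone without Nef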
# p-CIP stab down: compounds decreasing mouse p/CIP protein stability | F442A p/CIP-EGFP cells, EGFP fluorescence, 16 h | decrease of EGFP signal, % at 10 µM | hit rate 0.01% among 290,000;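 active = EGFP signal decrease of at least 30% at 10 µM or well 3 SD below plate mean, unless failing retest; inactive = the rest, including hits failing retest or dose response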
# Runt-CBFb FRET: Runt domain-CBFb interaction inhibition; hit rate 0.46% among 220,000; Cerulean-Runt/Venus-CBFb FRET ratio 530/480, 1 h; Q01196+Q13951; inhibition, % at 20 µM;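 active = inhibition over about 50% at 20 µM in the single-dose screen, limit read from the data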;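 note: 0% = DMSO wells and 100% = excess unlabeled CBFb competitor control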
#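 Assay system: Cerulean-Runt domain / Medium: Tris 50 mM pH 7.5, KCl, K2SO4, 0.01% BSA / Timing: protein complex preformed 1 h, compound exposure 1 h, room temperature, dark / Measured by: FRET, excitation 422 nm, emission at 530 and 480 nm / Evaluation: loss of energy transfer signal / Control set: 5 µM unlabeled CBFb as full-inhibition high control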
# RanGTP-Impb inh: disruptors of Ran-importin-beta complex formation – biochemical, FRET, CFP-Ran, YFP-importin-beta, homogeneous, primary screen | inhibition, % (test concentration not listed) | hit rate 1.1% among 300,000 | AID 2216 | cell-free CFP-Ran/YFP-importin-beta FRET ratio;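 active = more than half of the replicate wells show a fall in the fluorescence ratio signal beyond about 16%, limit read from the data, passing the limit was not always enough; inconclusive = exactly half of the replicate wells pass the set limit; inactive = fewer than half of replicates pass the limit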;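 note: 0% = DMSO wells and 100% = Ran loaded with GDP instead of GTP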
# * marks the source's active call; other numbers are inactive results; u = inconclusive; x = no result shown. Only some compounds are listed: those with a hit (about 2.1% of all), similar ones and a draw of the others.
SMILES,DSG3 Ab inh,Runt-SMMHC FRET,Hck-Nef inh,p-CIP stab down,Runt-CBFb FRET,RanGTP-Impb inh
CCN1/C(=C/C(=O)c2ccco2)Sc2ccccc21,101,80,95*,-4,42,8
Cc1nc2ccccc2c(=O)n1CCCN1CCOCC1,115,-1,17,-7,0,0
COc1ccc(Nc2nc3c(C)cccn3c(=O)c2C=NCc2ccccc2)cc1,70*,-9,16,8,-7,1
Cc1ccc(C2=C/C(=C/c3cccnc3)C(=O)O2)c(C)c1,98,-2,2,-1,2,34*
Cc1ccc(O)c(C(=O)c2cc(C#N)c(=O)n(CC3CCCO3)c2)c1 (configuration not stated),98,-10,0,-7,17,7
Cc1cc2oc(=O)cc(-c3ccccc3)c2c(C)c1-c1ccc(F)c(Cl)c1,74*,x,x,x,x,x
C[C@]12c3[nH]c4cc(-c5ccco5)ccc4c3CCN1C(=O)[C@@H](CC(=O)NCc1ccco1)C[C@@H]2C(=O)N1CCOCC1,98,x,x,x,x,x
COc1ccccc1-[n+]1c(C)cc(/C=C2\Sc3ccccc3N2C)cc1C,133,63*,-32,-677,6,1
COc1cccc(C2=NOC(C(=O)N3CCc4ccccc4C3)C2)c1 (configuration not stated),108,-2,23,-3,x,23*
CCN1CCN(C(=O)c2cc(COc3ccc(F)c(F)c3)on2)[C@@H](C)C1=O,92,x,x,x,x,x
CCCc1cc(=O)oc2cc(OCC(=O)N(C)C)c(Cl)cc12,2.6*,2,-7,0,0,0
COc1cc(NC(C)=O)c2ncccc2c1NC(C)=O,105,2,18,-4,1,0
Cc1ccc(-n2sc3ccccc3c2=O)cc1,x,52*,-4,12,-32,-3
CC(=O)c1c(N2CCN(c3cccc(Cl)c3)CC2)nc(=S)n(-c2ccccc2)c1C,112,8,1,0,6,46*
Cc1ccc(Cl)cc1-n1c(=O)cc(N2CCN(C(=O)c3ccco3)CC2)[nH]c1=O,87,2,9,0,-1,32*
c1ccc(Oc2c3ccccc3nc3ccccc23)cc1,x,74*,42,6,34,9
COc1cccc2c1CCc1c-2nc2ccccc2c1C(=O)O,92,x,x,5,x,3
COC(=O)c1cccc(N2CCCC2=O)c1,102,3,-4,-14,2,-5
O=C(COc1ccc2ccc(=O)oc2c1)NC1CCCC1,98,x,x,-6,x,3
Cn1c(O)c(N=NC(=O)c2ccccc2O)c2ccccc21,105,0,17,-12,-3,-2
CCc1cc(=O)oc2c(C)c(O)c(CN3CCCCC3)cc12,x,78*,19,-2,73*,53*
COC(=O)CCSc1nc(N2CCOCC2)c2c(c1C#N)CC(C)(C)OC2,90,x,x,2,x,8
CCSc1nnc(NC(=O)CCNC(=O)c2ccccc2Cl)s1,105,x,x,x,x,x
CCOC(=O)c1cc2c(=O)n3ccccc3nc2n(C(C)C)c1=NC(=O)c1ccncc1,95,170*,11,-12,92*,85*
CC(C)CN(C(=O)c1cccc(S(=O)(=O)N2CCN(C)CC2)c1)C1CCS(=O)(=O)C1 (configuration not stated),99,x,x,x,x,x
O=C(NNc1c([N+](=O)[O-])cc(C(F)(F)F)cc1[N+](=O)[O-])c1ccco1,107,x,x,-3,x,6
O=c1/c(=C/c2ccccn2)sc2n1CN(c1ccccc1)CN=2,67,1,-3,-2,0,1
CCN(CC)c1ccc(/C=N\NC(N)=O)cc1,85,29,2,-10,2,-5
